Results as given in ChEMBL document CHEMBL1156724, “Synthesis of triazole-oxazolidinones via a one-pot reaction and evaluation of their antimicrobial activity” (2008).
≈ marks a conversion by molar mass, not a printed value. Calls of active or inactive are those of the source. The rule behind the calls is not given here.

Legend:
Type in all cases: functional
[1] = tested on: Mycolicibacterium smegmatis; test: Antibacterial activity against Mycobacterium smegmatis ATCC 14468 after 48 hrs visualized by MTT […]; conditions: ATCC 14468, 48 h
[2] = tested on: Mycolicibacterium smegmatis; test: Antibacterial activity against Mycobacterium smegmatis ATCC 14468 assessed as zone of inhibition diameter at 1 mg/mL after 48 hrs by Kirby-Bauer disk diffusion assay; conditions: ATCC 14468, 48 h, read-out: IZ
How it was run: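 Kirby–Bauer disk diffusion on Middlebrook 7H10 agar with 0.5% glycerol and OADC. Inoculum grown in 7H9 with 0.2% glycerol and ADC about 24 h at 37 °C, 180 rpm. 10 µL of 1 mg/mL compound in DMSO applied to 6 mm disks. INH (1 mg/mL in DMSO) positive control, DMSO negative control. Plates incubated 48 h at 37 °C. Inhibition zone diameter measured.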

[3] = tested on: Bacillus subtilis; test: Antibacterial activity against Bacillus subtilis ATCC 6633 assessed as zone of inhibition diameter at 1 mg/mL after 24 hrs by Kirby-Bauer disk diffusion assay; conditions: ATCC 6633, 24 h, read-out: IZ
How it was run: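 Kirby–Bauer disk diffusion on nutrient agar, inoculum grown in Mueller–Hinton broth about 24 h at 37 °C, 180 rpm. 10 µL of 1 mg/mL compound in DMSO applied to 6 mm paper disks. Vancomycin (1 mg/mL in water) positive control, DMSO negative control. Plates incubated 24 h at 37 °C. Inhibition zone diameter measured.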

[4] = tested on: Bacillus subtilis; test: Antibacterial activity against Bacillus subtilis ATCC 6633 after 24 hrs visualized by MTT analyzed by broth microdilution assay; conditions: ATCC 6633, 24 h
[5] = tested on: Enterococcus faecalis; test: Antibacterial activity against Enterococcus faecalis ATCC 29212 assessed as zone of inhibition diameter at 1 mg/mL after 24 hrs by Kirby-Bauer disk diffusion assay
How it was run: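 Inoculum grown in Mueller–Hinton broth ~24 h at 37 °C, 180 rpm, then plated on nutrient agar. Kirby–Bauer disk method: 10 µL of 1 mg/mL solution in DMSO applied to 6 mm sterile paper disk; vancomycin (1 mg/mL in water) positive control, DMSO negative control. Plates incubated 24 h at 37 °C; inhibition zone diameter measured.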

[6] = tested on: Enterococcus faecalis; test: Antibacterial activity against Enterococcus faecalis ATCC 29212 after 24 hrs visualized by MTT analyzed by broth microdilution assay; conditions: ATCC 29212, 24 h

Structure (SMILES) | MIC [1] [µg/mL] | zone of inhibition at 1000 µg/mL [2] [mm] | zone of inhibition at 1000 µg/mL [3] [mm] | MIC [4] [µg/mL] | zone of inhibition at 1000 µg/mL ([5]; ATCC 29212, 24 h, read-out: IZ) [mm] | MIC [6] [µg/mL] | Activity [5]
NNC(=O)c1ccncc1 [ISONIAZID] | 4 (≈ 29.2 µM) | 17 |  |  |  |  | 
CN[C@H](CC(C)C)C(=O)N[C@H]1C(=O)N[C@@H](CC(N)=O)C(=O)N[C@H]2C(=O)N[C@H]3C(=O)N[C@H](C(=O)N[C@H](C(=O)O)c4cc(O)cc(O)c4-c4cc3ccc4O)[C@H](O)c3ccc(c(Cl)c3)Oc3cc2cc(c3O[C@@H]2O[C@H](CO)[C@@H](O)[C@H](O)[C@H]2O[C@H]2C[C@](C)(N)[C@H](O)[C@H](C)O2)Oc2ccc(cc2Cl)[C@H]1O [VANCOMYCIN] |  |  | 15 | 0.5 (≈ 0.345 µM) | 14 | 1 (≈ 0.69 µM) | 
CC(=O)c1ccc(N2CC(Cn3ccnn3)OC2=O)cc1 (stereo not drawn) | 1 (≈ 3.49 µM) | 25 | 26 | 4 (≈ 14 µM) |  | 16 (≈ 55.9 µM) | inactive
CC(=O)c1ccc(N2CC(Cn3cc(CCO)nn3)OC2=O)cc1 (stereo not drawn) | 16 (≈ 48.4 µM) | 15 | 17 | > 32 |  | > 32 | inactive
